Test results from ChEMBL document CHEMBL6096655, “Discovery of a novel, selective CK2 inhibitor class with an unusual basic scaffold” (Eur J Med Chem, 2025).
Blank lines part the entries; values can stand above or below the compound they belong to. Active and inactive are the calls of the source. The calls are words filed in the database; no cut-off is given here.

Key:
[1] = Upregulation of PARP cleavage in human U-937 cells by measuring signal 2 at 2 uM measured after 48 hrs by immunoblot analysis; type: functional
Method in brief: (§1)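 U937 lymphoma cells grown in RPMI with 2 mM L-glutamine, 1 % pen/strep and 10 % FCS; exposed to compound or DMSO solvent control for 48 h. Total cellular proteins harvested and immunoblotted with an antibody against phosphorylated CK2-substrate motifs and for PARP. Read-out is the densitometric ratio of cleaved to uncleaved PARP signal. Representative of two independent experiments.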

[2] = Antiproliferative activity against HEK293 cells assessed as inhibition of cell growth measured after 3 to 4 days by MTT assay; type: toxicity, cell-based; settings: human, time 3-4 day
Method in brief: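 HEK293 cells grown in DMEM with 2 mM L-glutamine, 1% pen/strep and 10% FCS. Cells were seeded at 5000 per well, left overnight, then given medium with 1% FCS plus compound or DMSO (max. 0.2% final). They were grown 3–4 days at 37 °C in 5% CO₂ with no medium change, and growth was read by MTT.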

U-937 = assay: Antiproliferative activity against human U-937 cells assessed as inhibition of cell growth measured after 3 to 4 days by MTT assay; type: functional; settings: time 3-4 day
Method in brief: (§2)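 786-O or U937 cells grown in RPMI with 2 mM L-glutamine, 1% pen/strep and 10% FCS. Cells were seeded at 5000 per well and left overnight, then switched to 1% FCS medium containing compound or DMSO (max. 0.2% final). Growth ran 3–4 days at 37 °C in 5% CO₂ without medium change, followed by MTT read-out. GI50 is the mean ± SD of at least two independent experiments.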

HCT-116 = assay: Antiproliferative activity against human HCT-116 cells measured after 72 hrs by alamar blue staining based fluorescence assay; type: functional
786-0 [3] = assay: Antiproliferative activity against human 786-0 cells assessed as inhibition of cell growth measured after 3 to 4 days by MTT assay; type: functional; settings: time 3-4 day; method in brief: as §2
[4] = Upregulation of PARP cleavage in human U-937 cells by measuring signal 1 at 5 uM measured after 48 hrs by immunoblot analysis; type: functional
Method in brief: (§3)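 U937 cells exposed to compound or DMSO for 48 h, then lysed in Laemmli buffer. Lysates were run on 8–16% gradient SDS-PAGE, semi-dry blotted to PVDF and probed for PARP. Detection used IR-fluorescent secondary antibodies. The cleaved/uncleaved PARP signal ratio was obtained by densitometry. Results are representative of two independent experiments.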

786-0 [5] = assay: Induction of cell death in human 786-0 cells assessed as cell viability at 5 uM measured after 11 hrs by CellCyteX live-cell microscopy analysis; type: functional, cell-based
Method in brief: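 786-O cells seeded at 3×10³ per well and grown 24 h. Compound was then added in culture medium containing 125 nM Cytotox Green, at 0.2% (v/v) final DMSO, and kept at 37 °C in 5% CO₂. Green fluorescence images of dead cells were taken every 3 h by live-cell microscopy and normalized to the DMSO control. Results are representative of three independent measurements.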

786-0 [6] = assay: Antiproliferative activity against human 786-0 cells assessed as inhibition of cell growth at 30 uM measured after 3 to 4 days by MTT assay relative to control; type: functional; settings: time 3-4 day
Method in brief: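 786-O cells (RPMI, 10% FCS) seeded at 5000 per well and left overnight. Compound was added at a single 30 µM concentration in 1% FCS medium (DMSO max. 0.2%). Cells grew 3–4 days at 37 °C, 5% CO₂, with no medium change, and were read by MTT. Percent inhibition is the mean of duplicates that differed by ≤10%.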

[7] = biological target: T1, Hsp90 co-chaperone Cdc37 (Homo sapiens) (UniProt Q16543); assay: Inhibition of CDC37 phosphorylation in human 786-O cells at 10 uM measured after 48 hrs by immunoblot analysis relative to control
T1 sequence (whole entry): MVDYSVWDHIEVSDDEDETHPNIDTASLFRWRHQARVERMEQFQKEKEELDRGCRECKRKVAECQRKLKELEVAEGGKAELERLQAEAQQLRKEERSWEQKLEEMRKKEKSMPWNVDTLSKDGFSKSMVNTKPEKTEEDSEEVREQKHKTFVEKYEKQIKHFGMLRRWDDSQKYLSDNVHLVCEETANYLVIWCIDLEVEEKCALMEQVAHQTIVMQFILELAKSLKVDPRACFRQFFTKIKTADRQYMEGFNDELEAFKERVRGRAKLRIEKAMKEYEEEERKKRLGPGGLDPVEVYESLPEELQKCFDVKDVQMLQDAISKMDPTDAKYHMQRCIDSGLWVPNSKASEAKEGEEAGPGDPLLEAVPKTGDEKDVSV

[8] = Upregulation of PARP cleavage in human U-937 cells by measuring signal 2 at 5 uM measured after 48 hrs by immunoblot analysis; type: functional; method in brief: as §1
[9] = biological target: Eukaryotic translation initiation factor 2 subunit 2 (Homo sapiens) (UniProt P20042); assay: Inhibition of eIF2beta phosphorylation in human 786-O cells at 10 uM measured after 48 hrs by immunoblot analysis relative to control
[10] = Upregulation of PARP cleavage in human U-937 cells by measuring signal 1 at 2 uM measured after 48 hrs by immunoblot analysis; type: functional; method in brief: as §3
[11] = biological target: Signal transducer and activator of transcription 3 (Homo sapiens) (UniProt P40763); assay: Inhibition of STAT3 phosphorylation in human 786-O cells at 10 uM measured after 48 hrs by immunoblot analysis relative to control
[12] = Upregulation of PARP cleavage in human U-937 cells by measuring signal 2 at 10 uM measured after 48 hrs by immunoblot analysis; type: functional; method in brief: as §3
[13] = biological target: T2, Casein kinase II subunit alpha (Homo sapiens, UniProt P68400); assay: Inhibition of CK2alpha (unknown origin)
Target sequence in this assay (P68400 whole entry): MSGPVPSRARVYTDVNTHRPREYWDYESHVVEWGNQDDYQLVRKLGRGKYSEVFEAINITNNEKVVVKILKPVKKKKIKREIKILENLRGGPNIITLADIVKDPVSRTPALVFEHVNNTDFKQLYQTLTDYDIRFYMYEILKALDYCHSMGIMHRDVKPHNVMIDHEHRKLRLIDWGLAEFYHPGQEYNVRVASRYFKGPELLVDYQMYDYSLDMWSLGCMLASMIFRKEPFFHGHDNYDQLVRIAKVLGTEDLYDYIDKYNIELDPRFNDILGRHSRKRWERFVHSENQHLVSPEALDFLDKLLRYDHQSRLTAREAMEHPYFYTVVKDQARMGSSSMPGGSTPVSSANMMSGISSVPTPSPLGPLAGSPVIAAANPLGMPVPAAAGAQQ

[14] = biological target: T2, Casein kinase II subunit alpha; assay: Inhibition of CK2alpha (unknown origin) assessed as residual activity at 5 uM relative to control
Target sequence in this assay (P68400 whole entry, looked up): as the sequence (P68400 whole entry) above

Sequence of Signal transducer and activator of transcription 3 (Homo sapiens) (P40763 whole entry): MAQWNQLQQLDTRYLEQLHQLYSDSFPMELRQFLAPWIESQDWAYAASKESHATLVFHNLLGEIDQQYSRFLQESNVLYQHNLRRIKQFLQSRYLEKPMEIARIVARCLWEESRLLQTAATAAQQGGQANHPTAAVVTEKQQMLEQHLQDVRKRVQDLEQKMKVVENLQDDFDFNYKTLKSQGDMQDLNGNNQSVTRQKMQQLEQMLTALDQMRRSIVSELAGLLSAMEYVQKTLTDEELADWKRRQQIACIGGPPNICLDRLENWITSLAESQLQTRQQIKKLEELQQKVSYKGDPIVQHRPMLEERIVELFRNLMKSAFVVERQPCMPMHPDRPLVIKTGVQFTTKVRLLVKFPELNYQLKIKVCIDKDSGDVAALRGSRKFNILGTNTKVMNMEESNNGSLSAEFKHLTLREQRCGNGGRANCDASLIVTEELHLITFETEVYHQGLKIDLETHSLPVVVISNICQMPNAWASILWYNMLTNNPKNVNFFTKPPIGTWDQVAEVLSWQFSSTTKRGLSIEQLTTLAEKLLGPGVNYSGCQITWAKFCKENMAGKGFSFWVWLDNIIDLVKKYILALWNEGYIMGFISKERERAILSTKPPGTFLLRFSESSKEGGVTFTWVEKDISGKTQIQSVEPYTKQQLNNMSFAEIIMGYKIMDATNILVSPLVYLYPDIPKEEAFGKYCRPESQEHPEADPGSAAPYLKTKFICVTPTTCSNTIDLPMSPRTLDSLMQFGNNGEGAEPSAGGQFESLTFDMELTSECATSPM
Sequence of Eukaryotic translation initiation factor 2 subunit 2 (Homo sapiens) (P20042 whole entry): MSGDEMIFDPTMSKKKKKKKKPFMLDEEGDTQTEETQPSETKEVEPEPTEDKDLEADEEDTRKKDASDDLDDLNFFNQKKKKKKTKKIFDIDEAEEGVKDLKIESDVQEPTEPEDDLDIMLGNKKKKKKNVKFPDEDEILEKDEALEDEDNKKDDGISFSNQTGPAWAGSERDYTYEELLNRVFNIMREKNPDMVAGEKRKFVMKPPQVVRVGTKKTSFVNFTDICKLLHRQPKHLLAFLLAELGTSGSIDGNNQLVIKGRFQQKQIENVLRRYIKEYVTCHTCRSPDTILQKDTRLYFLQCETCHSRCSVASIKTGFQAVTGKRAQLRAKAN

SMILES: Fc1ccccc1N1CCN(c2ncnc3sc4c(c23)CCNC4)CC1
inhibition at 30 µM (786-0 [6]): 35.8%

SMILES: c1ccc(N2CCN(c3ncnc4sc5c(c34)CCNC5)CC2)cc1
inhibition at 30 µM (786-0 [6]): 15.9%

SMILES: Cc1cccc(N2CCN(c3ncnc4sc5c(c34)CCNC5)CC2)c1
inhibition at 30 µM (786-0 [6]): 47.2%

SMILES: COc1ccc(N2CCN(c3ncnc4sc5c(c34)CCNC5)CC2)cc1
inhibition at 30 µM (786-0 [6]): 27.7%

SMILES: Fc1ccc(N2CCN(c3ncnc4sc5c(c34)CCNC5)CC2)cc1
inhibition at 30 µM (786-0 [6]): 25.3%

SMILES: COc1ccccc1N1CCN(c2ncnc3sc4c(c23)CCNC4)CC1
inhibition at 30 µM (786-0 [6]): 36.7%

Further lines, with some results ahead:

GI50 (U-937): 1.8 µM
GI50 (HCT-116): > 10 µM
GI50 (786-0 [3]): 5.7 µM
SMILES: CCC(=O)Nc1cc(Nc2cc(NC3CC3)n3ncc(C#N)c3n2)ccc1C
Activity [1]: 0%
GI50 [2]: > 30 µM
Activity [4]: 91%
Activity (786-0 [5]): Not active; Compound Showed Poor Efficacy To Induce Cell Death

inhibition [7]: 73%
inhibition [9]: 96%
GI50 (U-937): 4 µM
inhibition [11]: 100%
GI50 (786-0 [3]): 5.5 µM
SMILES: O=C(O)c1ccc2c(c1)nc(Nc1cccc(Cl)c1)c1ccncc12 [SILMITASERTIB]
Activity [1]: 0%
GI50 [2]: > 30 µM
Activity [8]: 91%
Activity [10]: 82%
inhibition (786-0 [6]): inactive
Activity [12]: 39%
Activity [4]: 88%
Activity (786-0 [5]): Not active; Compound Showed Poor Efficacy To Induce Cell Death

GI50 (786-0 [3]): 14.7 µM
SMILES: Cc1ccc(N2CCN(c3ncnc4sc5c(c34)CCNC5)CC2)cc1
inhibition at 30 µM (786-0 [6]): 78.2%

GI50 (786-0 [3]): 6.6 µM
SMILES: Brc1ccccc1/C=N/Nc1ncnc2sc3c(c12)CCNC3
inhibition at 30 µM (786-0 [6]): 99.2%

GI50 (786-0 [3]): 15 µM
SMILES: Fc1cccc(N2CCN(c3ncnc4sc5c(c34)CCNC5)CC2)c1
inhibition at 30 µM (786-0 [6]): 74.6%

IC50 [13]: 0.15 µM
Activity [14]: 23%
SMILES: Cc1nc2c(Br)c(Br)c(Br)c(Br)c2n1CCCN

GI50 (786-0 [3]): 30 µM
SMILES: Cc1ccccc1N1CCN(c2ncnc3sc4c(c23)CCNC4)CC1
inhibition at 30 µM (786-0 [6]): 52.1%

GI50 (786-0 [3]): 29.5 µM
SMILES: COc1cccc(N2CCN(c3ncnc4sc5c(c34)CCNC5)CC2)c1
inhibition at 30 µM (786-0 [6]): 50.2%
